The source of these data is ChEMBL document CHEMBL1250467, “Design, synthesis, and anticonvulsant activity of new N-Mannich bases derived from spirosuccinimides and spirohydantoins” (Bioorg Med Chem, 2010).

The source made the active and inactive calls. No cut-off for these calls is given here.

The species entered for data set [1] is Rattus norvegicus. Put plainly: Protection index, ratio of TD50 for Sprague-Dawley rat by rotarod test to ED50 for Sprague-Dawley rat by maximal electroshock test. The data set is classed as functional. In outline: (§1)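 Male Sprague–Dawley rats dosed orally (0.5% methylcellulose/water suspension), groups of eight, tested at the previously estimated time of peak effect. Doses varied until at least three points lay in the 10–90% range of protection (MES, scPTZ) or minimal rotarod neurotoxicity. ED50/TD50 with 95% confidence intervals came from regression; PI = TD50/ED50.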

Data set [2] relates to Rattus norvegicus. As to the kind of experiment: Anticonvulsant activity in po dosed Sprague-Dawley rat assessed as protection against maximal electroshock-induced seizures. The data set is classed as functional. The procedure, abridged: as §1
Data set [3] relates to Mus musculus. Put plainly: Anticonvulsant activity in CF1 albino mouse assessed as protection against maximal electroshock-induced seizures at 300 mg/kg, ip after 4 hrs. It counts as functional, organism-based. On the set-up: dose 300 mg/kg. In outline:
(§2)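 Male CF-1 mice; compounds suspended in 0.5% methylcellulose/water and injected ip at 30, 100 and 300 mg/kg. MES, scPTZ (pentylenetetrazole 85 mg/kg sc at the test time) and rotarod neurotoxicity were scored at 0.5 and 4 h. Value is the lowest dose active or toxic in half or more of the animals; signs such as ataxia or tremor were recorded.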

Data set [4] concerns Mus musculus. Put plainly: Neurotoxicity in CF1 albino mouse at 300 mg/kg, ip after 4 hrs by rotarod test. Also noted: dose 300 mg/kg, route intraperitoneal. Particulars: in vivo. The data set is classed as toxicity, organism-based. In outline:
as §2

The test system of data set [5] is Mus musculus. Put plainly: Neurotoxicity in ip dosed CF1 albino mouse assessed as dose required to cause toxicity after 0.5 hrs by rotarod test. Particulars: in vivo. It counts as organism-based. In outline:
as §2

Data set [6] deals with Mus musculus. Put plainly: Anticonvulsant activity in CF1 albino mouse assessed as protection against subcutaneous pentylenetetrazole-induced seizures at 300 mg/kg, ip after 4 hrs. The data set is classed as functional, organism-based. Also noted: dose 300 mg/kg. In outline: as §2
In data set [7] the test system is Mus musculus. Put plainly: Anticonvulsant activity in CF1 albino mouse assessed as protection against maximal electroshock-induced seizures at 300 mg/kg, ip after 0.5 hrs. The data set is classed as functional, organism-based. Also noted: dose 300 mg/kg. In outline: as §2
The test system of data set [8] is Mus musculus. Put plainly: Anticonvulsant activity in CF1 albino mouse assessed as protection against subcutaneous pentylenetetrazole-induced seizures at 300 mg/kg, ip after 0.5 hrs. The data set is classed as functional, organism-based. On the set-up: dose 300 mg/kg. In outline:
as §2

The subject of data set [9] is Mus musculus. Put plainly: Neurotoxicity in ip dosed CF1 albino mouse assessed as dose required to cause toxicity after 4 hrs by rotarod test. It counts as organism-based. Particulars: in vivo. In outline: as §2
The test system of data set [10] is Rattus norvegicus. Put plainly: Anticonvulsant activity in po dosed Sprague-Dawley rat assessed as protection against subcutaneous pentylenetetrazole-induced seizures. It counts as functional. In outline: as §1
Data set [11] concerns Rattus norvegicus. As to the kind of experiment: Anticonvulsant activity in Sprague-Dawley rat assessed as protection against maximal electroshock-induced seizures at 30 mg/kg po after 0.25 hrs. It counts as functional. In outline: (§3)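 Male Sprague–Dawley rats, four per group, given 30 mg/kg orally as a 0.5% methylcellulose/water suspension. MES protection scored at 0.25, 0.5, 1, 2 and 4 h after dosing, motor impairment checked in parallel; data are the number of the four rats protected.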

Data set [12] is described as follows: Displacement of [3H]batrachotoxin from neurotoxin site 2 of voltage-gated sodium channel in rat forebrain tissue. Conditions: read-out: IC50.
The subject of data set [13] is Rattus norvegicus. As to the kind of experiment: Anticonvulsant activity in Sprague-Dawley rat assessed as protection against maximal electroshock-induced seizures at 30 mg/kg po after 4 hrs. The data set is classed as functional. The procedure, abridged: as §3
The nature of data set [14]: Neurotoxicity in po dosed Sprague-Dawley rat by rotarod test. It counts as toxicity, organism-based. Particulars: in vivo. In outline:
as §1

Data set [15] has as its system Rattus norvegicus. As to the kind of experiment: Anticonvulsant activity in Sprague-Dawley rat assessed as protection against maximal electroshock-induced seizures at 30 mg/kg po after 1 hr. The data set is classed as functional. In outline: as §3
In data set [16] the test system is Mus musculus. Put plainly: Anticonvulsant activity in ip dosed CF1 albino mouse assessed as dose required to protect against maximal electroshock-induced seizures after 0.5 hrs. It counts as functional. In outline:
as §2

For data set [17], the system named is Mus musculus. As to the kind of experiment: Anticonvulsant activity in ip dosed CF1 albino mouse assessed as dose required to protect against maximal electroshock-induced seizures after 4 hrs. It counts as functional. In outline: as §2
Data set [18] relates to Rattus norvegicus. As to the kind of experiment: Anticonvulsant activity in Sprague-Dawley rat assessed as protection against maximal electroshock-induced seizures at 30 mg/kg po after 2 hrs. It counts as functional. In outline:
as §3

The subject of data set [19] is Rattus norvegicus. Put plainly: Anticonvulsant activity in po dosed Sprague-Dawley rat assessed as time required to peak protection against seizures. The data set is classed as functional.
For data set [20], the system named is Rattus norvegicus. As to the kind of experiment: Anticonvulsant activity in Sprague-Dawley rat assessed as protection against maximal electroshock-induced seizures at 30 mg/kg po after 0.5 hrs. The data set is classed as functional. The procedure, abridged:
as §3

Regarding `O=C1CC2(CCc3ccccc3C2)C(=O)N1CCN1CCN(c2cccc(C(F)(F)F)c2)CC1` (stereo not drawn), the PI in the data set listed under Rattus norvegicus [1] is reported as 1.95. In addition, the ED50 with Rattus norvegicus [2] came to 205 mg/kg.
For the compound `O=C1CC2(CCc3ccccc3C2)C(=O)N1CN1CCN(c2ccccc2F)CC1` (stereo not drawn), the result with Mus musculus [3], in the data set on Mus musculus [6], in the data set with Mus musculus [7] and in the data set with Mus musculus [8] was inactive. The values for the Activity entry in the data set on Mus musculus [4] and in the data set on Mus musculus [5] were “Non-toxic” and 300 mg/kg, respectively.
Regarding `O=C1CC2(CCc3ccccc3C2)C(=O)N1CCN1CCN(c2cccc(Cl)c2)CC1` (stereo not drawn), in the data set filed under Rattus norvegicus [1], the PI is 2.6. Further, the ED50 in the data set with Rattus norvegicus [2] worked out at 23 mg/kg.
`O=C1NC2(CCc3ccccc3C2)C(=O)N1CN1CCN(c2ccc(F)cc2)CC1` (stereo not drawn): the outcome in the data set on Mus musculus [3], in the data set on Mus musculus [6], in the data set on Mus musculus [7] and in the data set with Mus musculus [8] was inactive. In addition, the Activity in the data set with Mus musculus [5] and in the data set with Mus musculus [9] was 30 mg/kg throughout.
Turning to `O=C1CC2(CCc3ccccc3C2)C(=O)N1CN1CCN(c2ccccc2)CC1` (stereo not drawn), the outcome in the data set on Mus musculus [3], in the data set with Mus musculus [6], in the data set with Mus musculus [7] and with Mus musculus [8] was inactive. Also, the Activity is 100 mg/kg in the data set with Mus musculus [5] and 300 mg/kg in the data set on Mus musculus [9].
On to `O=C1NC(=O)C(c2ccccc2)(c2ccccc2)N1` [PHENYTOIN], for which the 50% effective dose (ED50) in the data set with Rattus norvegicus [10] is more than 500 mg/kg. Also, the Activity was 25% in the data set on Rattus norvegicus [11]; 75% in the data set on Rattus norvegicus [13]; 100 mg/kg in the data set on Mus musculus [5]; 100 mg/kg in the data set with Mus musculus [9]; 75% in the data set with Rattus norvegicus [15]; 30 mg/kg in the data set with Mus musculus [16]. Further, the Activity in the data set with Mus musculus [17] is 30 mg/kg; in the data set on Rattus norvegicus [18] it was 75%; in the data set on Rattus norvegicus [20], 100%. Moreover, the IC50 in [12] stood at 40 µM. Moreover, the PI in the data set filed under Rattus norvegicus [1] is reported as more than 3.6. In addition, in data set [14], the TD50 was more than 100 mg/kg. The outcome with Mus musculus [6] and with Mus musculus [8] was inactive. For the same compound, in the data set with Rattus norvegicus [19], the Time amounted to 1 h.
